This is an account of results in ChEMBL document CHEMBL4251721, “Imidazole Alkaloids and Their Zinc Complexes from the Calcareous Marine Sponge Leucetta chagosensis” (J Nat Prod, 2018).

The subject of experiment [1] is THP-1. As to the kind of experiment: Antiinflammatory activity in human THP1 cells assessed as inhibition of LPS-stimulated TNFalpha production by measuring TNF-alpha level in serum at 10 uM preincubated for 2 hrs followed by LPS addition measured after 22 hrs by flow cytometry (reference value: 9900 +/- 300 pg/ml). It is filed as functional.
Experiment [2] concerns THP-1. As to the kind of experiment: Antiinflammatory activity in human THP1 cells assessed as inhibition of LPS-stimulated MCP-1 level in serum at 10 uM preincubated for 2 hrs followed by LPS addition measured after 22 hrs by flow cytometry. It is filed as functional, cell-based. A general note: Flow cytometry measures light scatter and fluorescence of single cells or particles in a stream.

Experiment [3] relates to THP-1. As to the kind of experiment: Antiinflammatory activity in human THP1 cells assessed as inhibition of LPS-stimulated IL-12p70 level in serum at 10 uM preincubated for 2 hrs followed by LPS addition measured after 22 hrs by flow cytometry. It is filed as functional, cell-based.
Experiment [4] concerns A549. Briefly: Cytotoxicity against human A549 cells assessed as reduction in cell viability after 72 hrs by CCK-8 assay. It is filed as functional, cell-based. To be noted: A549, 72 h. (Formazan colour is commonly taken as a measure of viable cells.)
Experiment [5] has as its system MCF7. Briefly: Cytotoxicity against human MCF7 cells assessed as reduction in cell viability after 72 hrs by CCK-8 assay. It is filed as functional, cell-based. To be noted: MCF7, 72 h. The method, boiled down: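 Cells were kept at 37 °C in DMEM with 10% nondialyzed FBS and 2 mM L-glutamine. The Oct4-GFP line is MCF-7 made stem-like by lentiviral Oct4-GFP overexpression. Cells were seeded at 3000/well and grown 24 h, then exposed to six concentrations of compound (DMSO solutions) for 72 h.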

Experiment [6] concerns PC-9. As to the kind of experiment: Cytotoxicity against human PC9 cells assessed as reduction in cell viability after 72 hrs by CCK-8 assay. To be noted: PC-9, 72 h. It is filed as functional, cell-based.
The test system of experiment [7] is THP-1. Briefly: Antiinflammatory activity in human THP1 cells assessed as inhibition of LPS-stimulated IL-10 level in serum at 10 uM preincubated for 2 hrs followed by LPS addition measured after 22 hrs by flow cytometry. It is filed as functional, cell-based.
Experiment [8] has as its system THP-1. Briefly: Antiinflammatory activity in human THP1 cells assessed as inhibition of LPS-stimulated IL-6 production by measuring IL-6 level in serum at 10 uM preincubated for 2 hrs followed by LPS addition measured after 22 hrs by flow cytometry (reference value: 6100 +/- 200 pg/ml). It is filed as functional.
The subject of experiment [9] is MCF7. Briefly: Induction of apoptosis in human MCF7 cells assessed as viable cells at 5 uM after 24 hrs by Annexin V-FITC/propidium iodide staining based flow cytometry (reference value: 96.6%). It is filed as functional. To be noted: MCF7, 24 h, read-out: Activity.
In experiment [10] the test system is MCF7. Briefly: Induction of apoptosis in human MCF7 cells assessed as late apoptotic cells at 5 uM after 24 hrs by Annexin V-FITC/propidium iodide staining based flow cytometry (reference value: 0.309%). It is filed as functional.
In experiment [11] the test system is MCF7. As to the kind of experiment: Induction of apoptosis in human MCF7 cells assessed as viable cells at 10 uM after 24 hrs by Annexin V-FITC/propidium iodide staining based flow cytometry (reference value: 96.6%). It is filed as functional. To be noted: MCF7, 24 h, read-out: Activity.
The test system of experiment [12] is MCF7. As to the kind of experiment: Cytotoxicity against human MCF7 cells expressing Oct4-GFP assessed as reduction in cell viability after 72 hrs by CCK-8 assay. It is filed as functional, cell-based. To be noted: MCF7, 72 h. In short, it runs like this:
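Cells were kept at 37 °C in DMEM with 10% nondialyzed FBS and 2 mM L-glutamine. The Oct4-GFP line is MCF-7 made stem-like by lentiviral Oct4-GFP overexpression. Cells were seeded at 3000/well and grown 24 h, then exposed to six concentrations of compound (DMSO solutions) for 72 h. CCK-8 was added for 2 h at 37 °C and A450 read to give IC50.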

Experiment [13] relates to MCF7. Briefly: Induction of apoptosis in human MCF7 cells assessed as early apoptotic cells at 5 uM after 24 hrs by Annexin V-FITC/propidium iodide staining based flow cytometry (reference value: 0.866%). It is filed as functional.
The test system of experiment [14] is MCF7. Briefly: Induction of apoptosis in human MCF7 cells assessed as late apoptotic cells after 24 hrs by Annexin V-FITC/propidium iodide staining based flow cytometry. It is filed as functional, cell-based.
Experiment [15] deals with MCF7. As to the kind of experiment: Induction of apoptosis in human MCF7 cells assessed as early apoptotic cells after 24 hrs by Annexin V-FITC/propidium iodide staining based flow cytometry. It is filed as functional, cell-based.
In experiment [16] the test system is MCF7. Briefly: Induction of apoptosis in human MCF7 cells assessed as early apoptotic cells at 10 uM after 24 hrs by Annexin V-FITC/propidium iodide staining based flow cytometry (reference value: 0.866%). It is filed as functional.
In experiment [17] the test system is MCF7. As to the kind of experiment: Induction of apoptosis in human MCF7 cells assessed as necrotic cells at 5 uM after 24 hrs by Annexin V-FITC/propidium iodide staining based flow cytometry (reference value: 2.19%). It is filed as functional.
The subject of experiment [18] is MCF7. Briefly: Induction of apoptosis in human MCF7 cells assessed as late apoptotic cells at 10 uM after 24 hrs by Annexin V-FITC/propidium iodide staining based flow cytometry (reference value: 0.309%). It is filed as functional.
Experiment [19] relates to MCF7. Briefly: Induction of apoptosis in human MCF7 cells assessed as necrotic cells at 10 uM after 24 hrs by Annexin V-FITC/propidium iodide staining based flow cytometry (reference value: 2.19%). It is filed as functional.

Structures are written as SMILES. Activity calls are given as the source filed them. No cut-off for these calls is given here.

In the case of `Nc1cccc2c1C(=O)N(C1CCC(=O)NC1=O)C2=O` (configuration not stated) [POMALIDOMIDE], in experiment [1], the Activity was determined as 7500 pg/mL.
For the molecule `COc1ccc(C2=C3C(=NC(=N)N3C)C(=O)c3c(OC)ccc(OC)c32)cc1`, the inhibition result in experiment [2], in experiment [3] and in experiment [7] was “inactive” in each case. The IC50 in [4], in experiment [5] and in experiment [6] was above 20 µM in each case. In addition, the Activity in experiment [1] worked out at 9700 pg/mL; in experiment [8] it was 5400 pg/mL.
Take `CNC1=N/C(=N/c2nc(Cc3ccc4c(c3)OCO4)cn2C)C(=O)O1`: the inhibition result in experiment [2], in experiment [3] and in experiment [7] was “inactive” throughout. Besides, the IC50 in experiment [4], in experiment [5] and in experiment [6] was above 20 µM each time. In addition, the results for the Activity in [1] and in [8] were 9900 pg/mL and 7600 pg/mL, respectively.
As for `CN/C(N)=N\C(=O)Nc1nc(Cc2ccc3c(c2)OCO3)cn1C`, the inhibition entry in experiment [2], in experiment [3] and in [7] was “inactive” in each case. Further, the IC50 in experiment [4], in experiment [5] and in experiment [6] was above 20 µM each time. Further, the figures for the Activity in [1] and in experiment [8] were 7800 pg/mL and 5000 pg/mL, respectively.
On to `CC(C)=CCC/C(C)=C/Cc1cc(-c2coc3cc(O)ccc3c2=O)ccc1O`, for which the Activity in experiment [8] is 2700 pg/mL.
Turning to `CC(=O)O[C@H]1C(=O)[C@@]2(C)[C@H]([C@H](OC(=O)c3ccccc3)[C@]3(O)C[C@H](OC(=O)[C@H](O)[C@@H](NC(=O)c4ccccc4)c4ccccc4)C(C)=C1C3(C)C)[C@]1(OC(C)=O)CO[C@@H]1C[C@@H]2O` [PACLITAXEL], the values for the half-inhibitory concentration (IC50) in [4] and in [6] were 0.0032 µM and 0.0027 µM, respectively.
In the case of `COc1ccc(Cc2nc(/N=C3\NC(=O)N(C)C3=O)n(C)c2Cc2ccc(OC)c(OC)c2O)cc1` [PYRONAAMIDINE], the IC50 (usually the point on the concentration scale where inhibition reaches its midpoint) amounted to 7.8 µM in experiment [4], 10 µM in experiment [12], 5.2 µM in experiment [5] and 5.6 µM in experiment [6]. Further, the viability at 5 µM in experiment [9] worked out at 82%. The Activity in experiment [10] is 6.25%; in [13] it was 10.2%; in experiment [14] it was “Dose-dependent effect”; in experiment [15] it was “Dose-dependent effect”; in experiment [16], 32.3%; in experiment [17], 1.54%. Moreover, the Activity came to 30.1% in experiment [18] and 2.55% in [19]. Moreover, in [11], the viability at 10 µM is 34.8%.
